# Assay results from ChEMBL document CHEMBL2062515, “Synthesis and evaluation of novel radioligands for positron emission tomography imaging of metabotropic glutamate receptor subtype 1 (mGluR1) in rodent brain” (J Med Chem, 2012).
# The source made the active and inactive calls. The rule behind the calls is not given here.
# Tests used:
# [1] = Lipophilicity, log D of the compound in octanol-phosphate buffer at pH 7.4 by Shake flask method; assay type: physicochemical
# Procedure, shortened: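 Radioligand shaken with n-octanol and 0.1 M sodium phosphate buffer pH 7.4 (3.0 g each), vortex 3 min room temperature, centrifuged 2330g 5 min; phases weighed and counted, octanol repartitioned until constant. LogD = log(cpm/g octanol / cpm/g buffer); triplicate.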
# [2] = molecular target: Metabotropic glutamate receptor 1 (Rattus norvegicus, UniProt P23385); experiment: Displacement of 4-[18F]fluoro-N-[4-(6-(isopropylamino)pyrimidin-4-yl)-1,3-thiazol-2-yl]-N-methylbenzamide from mGluR1 in Sprague-Dawley rat brain homogenates after 1 hr; assay type: tissue-based
# Procedure, shortened: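 Rat whole-brain homogenate (washed pellets in 50 mM Tris-HCl pH 7.4, 120 mM NaCl; diluted to 100 mg/mL in Tris-HCl with NaCl, KCl, MgCl₂, CaCl₂) incubated 1 h, room temperature with [¹⁸F]-ligand (3 nM in PBS) and competitor […] in 0.1% DMSO. Filtration on PEI-treated GF/C, gamma counting; Kd by Scatchard; IC50/Ki by nonlinear regression; duplicate, mean SE.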
# [3] = molecular target: Metabotropic glutamate receptor 5 (Rattus norvegicus, UniProt P31424); experiment: Displacement of [11C]-ABP688 from mGluR5 in Sprague-Dawley rat brain homogenates after 1 hr by gamma counting; assay type: tissue-based
# Procedure, shortened: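 mGluR5 competition in same rat brain homogenate, run as mGluR1 assay but with [¹¹C]ABP688-type radioligand: 1 h room temperature incubation, filtration through PEI-treated glass fiber filters, gamma counting, nonlinear regression for IC50.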
# [4] = molecular target: Metabotropic glutamate receptor 1 (Rattus norvegicus) (UniProt P23385); experiment: Binding affinity to mGluR1 in Sprague-Dawley rat cerebellum at 0.4 MBq after 30 mins by autoradiography
# [5] = molecular target: Metabotropic glutamate receptor 1 (Rattus norvegicus) (UniProt P23385); experiment: Binding affinity to mGluR1 in Sprague-Dawley rat thalamus at 0.4 MBq after 30 mins by autoradiography
# Procedure, shortened: (§1)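 Sections were 20 μm rat brain slices, preincubated 20 min at room temperature in 50 mM Tris-HCl pH 7.4 containing 1.2 mM MgCl₂ and 2 mM CaCl₂. Incubation was 30 min at room temperature with an ¹⁸F radioligand at 0.4 MBq (5 pM or 4 pM), with or without JNJ-16259685 (1 μM). Sections were washed 3 × 5 min in cold buffer, rinsed in cold distilled water and air-dried cold.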
# [6] = molecular target: Metabotropic glutamate receptor 1 (Rattus norvegicus) (UniProt P23385); experiment: Binding affinity to mGluR1 in Sprague-Dawley rat striatum at 0.4 MBq after 30 mins by autoradiography; procedure, shortened: as §1
# [7] = molecular target: Metabotropic glutamate receptor 1 (Rattus norvegicus) (UniProt P23385); experiment: Binding affinity to mGluR1 in Sprague-Dawley rat brain stem at 0.4 MBq after 30 mins by autoradiography; assay type: tissue-based
# [8] = molecular target: Metabotropic glutamate receptor 1 (Rattus norvegicus) (UniProt P23385); experiment: Binding affinity to mGluR1 in Sprague-Dawley rat cerebellum at 0.4 MBq after 30 mins by autoradiography in presence of JNJ16259685
# [9] = molecular target: Metabotropic glutamate receptor 1 (Rattus norvegicus) (UniProt P23385); experiment: Binding affinity to mGluR1 in Sprague-Dawley rat thalamus at 0.4 MBq after 30 mins by autoradiography in presence of JNJ16259685; conditions: 0.4 M, tested as the 18F-labelled form; procedure, shortened: as §1
# [10] = molecular target: Metabotropic glutamate receptor 1 (Rattus norvegicus) (UniProt P23385); experiment: Binding affinity to mGluR1 in Sprague-Dawley rat striatum at 0.4 MBq after 30 mins by autoradiography in presence of JNJ16259685; conditions: 0.4 M, tested as the 18F-labelled form; procedure, shortened: as §1
# [11] = molecular target: Metabotropic glutamate receptor 1 (Rattus norvegicus) (UniProt P23385); experiment: Binding affinity to mGluR1 in Sprague-Dawley rat brain stem at 0.4 MBq after 30 mins by autoradiography in presence of JNJ16259685; assay type: tissue-based; conditions: 0.4 M, tested as the 18F-labelled form; procedure, shortened: as §1
# [12] = molecular target: Metabotropic glutamate receptor 1 (Rattus norvegicus) (UniProt P23385); experiment: Binding affinity to mGluR1 in Sprague-Dawley rat cerebellum at 9.2 MBq after 30 mins by autoradiography; conditions: 9.2 M, tested as the 11C-labelled form
# Procedure, shortened: (§2)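 Rat brain sections (20 μm) were preincubated 20 min at room temperature in 50 mM Tris-HCl pH 7.4 with 1.2 mM MgCl₂ and 2 mM CaCl₂. They were then incubated 30 min at room temperature in fresh buffer with the ¹¹C radioligand (9.2 MBq, 0.5 nM), with or without JNJ-16259685 (1 μM) to define specific binding. Sections were washed 3 × 5 min in cold buffer, dipped in cold water and dried with cold air.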
# [13] = molecular target: Metabotropic glutamate receptor 1 (Rattus norvegicus) (UniProt P23385); experiment: Binding affinity to mGluR1 in Sprague-Dawley rat thalamus at 9.2 MBq after 30 mins by autoradiography; conditions: 9.2 M, tested as the 11C-labelled form; procedure, shortened: as §2
# [14] = molecular target: Metabotropic glutamate receptor 1 (Rattus norvegicus) (UniProt P23385); experiment: Binding affinity to mGluR1 in Sprague-Dawley rat striatum at 9.2 MBq after 30 mins by autoradiography; conditions: 9.2 M, tested as the 11C-labelled form; procedure, shortened: as §2
# [15] = molecular target: Metabotropic glutamate receptor 1 (Rattus norvegicus) (UniProt P23385); experiment: Binding affinity to mGluR1 in Sprague-Dawley rat brain stem at 9.2 MBq after 30 mins by autoradiography; assay type: tissue-based; conditions: 9.2 M, tested as the 11C-labelled form; procedure, shortened: as §2
# [16] = molecular target: Metabotropic glutamate receptor 1 (Rattus norvegicus) (UniProt P23385); experiment: Binding affinity to mGluR1 in Sprague-Dawley rat cerebellum at 9.2 MBq after 30 mins by autoradiography relative to control in presence of JNJ16259685; conditions: 9.2 M, tested as the 11C-labelled form; procedure, shortened: as §2
# [17] = molecular target: Metabotropic glutamate receptor 1 (Rattus norvegicus) (UniProt P23385); experiment: Binding affinity to mGluR1 in Sprague-Dawley rat thalamus at 9.2 MBq after 30 mins by autoradiography relative to control in presence of JNJ16259685; conditions: 9.2 M, tested as the 11C-labelled form; procedure, shortened: as §2
# [18] = molecular target: Metabotropic glutamate receptor 1 (Rattus norvegicus) (UniProt P23385); experiment: Binding affinity to mGluR1 in Sprague-Dawley rat striatum at 9.2 MBq after 30 mins by autoradiography relative to control in presence of JNJ16259685; conditions: 9.2 M, tested as the 11C-labelled form; procedure, shortened: as §2
# [19] = molecular target: Metabotropic glutamate receptor 1 (Rattus norvegicus) (UniProt P23385); experiment: Binding affinity to mGluR1 in Sprague-Dawley rat brain stem at 9.2 MBq after 30 mins by autoradiography relative to control in presence of JNJ16259685; assay type: tissue-based; conditions: 9.2 M, tested as the 11C-labelled form; procedure, shortened: as §2
# [20] = molecular target: Metabotropic glutamate receptor 1 (Rattus norvegicus) (UniProt P23385); experiment: Binding affinity to mGluR1 in Sprague-Dawley rat brain at 9.2 MBq after 30 mins by autoradiography relative to control in presence of JNJ16259685; assay type: tissue-based; conditions: 9.2 M, tested as the 11C-labelled form; procedure, shortened: as §2
# [21] = molecular target: Metabotropic glutamate receptor 1 (Rattus norvegicus) (UniProt P23385); experiment: Binding affinity to mGluR1 in Sprague-Dawley rat thalamus after 30 mins by autoradiography in presence of JNJ16259685; conditions: tested as the 11C-labelled form
# [22] = molecular target: Metabotropic glutamate receptor 1 (Rattus norvegicus) (UniProt P23385); experiment: Binding affinity to mGluR1 in Sprague-Dawley rat striatum after 30 mins by autoradiography in presence of JNJ16259685; conditions: tested as the 11C-labelled form
# [23] = molecular target: Metabotropic glutamate receptor 1 (Rattus norvegicus) (UniProt P23385); experiment: Binding affinity to mGluR1 in Sprague-Dawley rat brain stem after 30 mins by autoradiography in presence of JNJ16259685; conditions: tested as the 11C-labelled form
# [24] = 0.4 M, tested as the 18F-labelled form
# [25] = 9.2 M, in the assay text read “9.2 MBq” for “0.4 MBq”, tested as the 11C-labelled form
# Sequence of Metabotropic glutamate receptor 1 (Rattus norvegicus) (P23385 19-1199 limits assumed): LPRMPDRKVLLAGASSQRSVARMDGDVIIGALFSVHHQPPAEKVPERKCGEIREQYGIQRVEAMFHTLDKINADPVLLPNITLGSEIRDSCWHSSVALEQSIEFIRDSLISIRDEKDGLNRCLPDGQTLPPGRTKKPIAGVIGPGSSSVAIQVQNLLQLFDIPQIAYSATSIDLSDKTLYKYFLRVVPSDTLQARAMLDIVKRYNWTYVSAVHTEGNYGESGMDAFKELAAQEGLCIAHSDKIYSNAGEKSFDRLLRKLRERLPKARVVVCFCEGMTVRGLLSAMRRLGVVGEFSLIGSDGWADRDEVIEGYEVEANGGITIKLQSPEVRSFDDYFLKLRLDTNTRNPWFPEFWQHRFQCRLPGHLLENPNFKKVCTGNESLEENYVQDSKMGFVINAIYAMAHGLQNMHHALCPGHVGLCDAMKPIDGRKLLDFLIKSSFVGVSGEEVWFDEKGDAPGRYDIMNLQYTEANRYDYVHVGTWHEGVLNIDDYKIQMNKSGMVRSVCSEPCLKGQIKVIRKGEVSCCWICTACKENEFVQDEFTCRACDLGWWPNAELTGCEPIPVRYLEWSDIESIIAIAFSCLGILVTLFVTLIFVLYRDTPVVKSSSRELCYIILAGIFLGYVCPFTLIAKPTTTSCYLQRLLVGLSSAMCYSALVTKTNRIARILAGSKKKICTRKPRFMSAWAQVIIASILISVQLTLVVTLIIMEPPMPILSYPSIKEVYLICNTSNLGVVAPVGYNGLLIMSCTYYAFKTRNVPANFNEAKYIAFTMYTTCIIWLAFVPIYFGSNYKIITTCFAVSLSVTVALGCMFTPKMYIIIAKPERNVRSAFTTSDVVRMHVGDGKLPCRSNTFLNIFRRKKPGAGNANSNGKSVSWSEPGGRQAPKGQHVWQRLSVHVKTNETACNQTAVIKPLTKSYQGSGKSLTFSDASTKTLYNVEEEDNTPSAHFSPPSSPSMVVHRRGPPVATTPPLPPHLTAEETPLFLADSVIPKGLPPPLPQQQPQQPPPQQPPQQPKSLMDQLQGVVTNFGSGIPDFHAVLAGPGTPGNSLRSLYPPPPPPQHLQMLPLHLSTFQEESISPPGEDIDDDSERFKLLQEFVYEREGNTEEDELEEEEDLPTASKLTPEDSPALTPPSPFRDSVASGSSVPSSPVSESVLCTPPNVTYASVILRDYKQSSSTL
# Sequence of Metabotropic glutamate receptor 1 (P23385 whole entry): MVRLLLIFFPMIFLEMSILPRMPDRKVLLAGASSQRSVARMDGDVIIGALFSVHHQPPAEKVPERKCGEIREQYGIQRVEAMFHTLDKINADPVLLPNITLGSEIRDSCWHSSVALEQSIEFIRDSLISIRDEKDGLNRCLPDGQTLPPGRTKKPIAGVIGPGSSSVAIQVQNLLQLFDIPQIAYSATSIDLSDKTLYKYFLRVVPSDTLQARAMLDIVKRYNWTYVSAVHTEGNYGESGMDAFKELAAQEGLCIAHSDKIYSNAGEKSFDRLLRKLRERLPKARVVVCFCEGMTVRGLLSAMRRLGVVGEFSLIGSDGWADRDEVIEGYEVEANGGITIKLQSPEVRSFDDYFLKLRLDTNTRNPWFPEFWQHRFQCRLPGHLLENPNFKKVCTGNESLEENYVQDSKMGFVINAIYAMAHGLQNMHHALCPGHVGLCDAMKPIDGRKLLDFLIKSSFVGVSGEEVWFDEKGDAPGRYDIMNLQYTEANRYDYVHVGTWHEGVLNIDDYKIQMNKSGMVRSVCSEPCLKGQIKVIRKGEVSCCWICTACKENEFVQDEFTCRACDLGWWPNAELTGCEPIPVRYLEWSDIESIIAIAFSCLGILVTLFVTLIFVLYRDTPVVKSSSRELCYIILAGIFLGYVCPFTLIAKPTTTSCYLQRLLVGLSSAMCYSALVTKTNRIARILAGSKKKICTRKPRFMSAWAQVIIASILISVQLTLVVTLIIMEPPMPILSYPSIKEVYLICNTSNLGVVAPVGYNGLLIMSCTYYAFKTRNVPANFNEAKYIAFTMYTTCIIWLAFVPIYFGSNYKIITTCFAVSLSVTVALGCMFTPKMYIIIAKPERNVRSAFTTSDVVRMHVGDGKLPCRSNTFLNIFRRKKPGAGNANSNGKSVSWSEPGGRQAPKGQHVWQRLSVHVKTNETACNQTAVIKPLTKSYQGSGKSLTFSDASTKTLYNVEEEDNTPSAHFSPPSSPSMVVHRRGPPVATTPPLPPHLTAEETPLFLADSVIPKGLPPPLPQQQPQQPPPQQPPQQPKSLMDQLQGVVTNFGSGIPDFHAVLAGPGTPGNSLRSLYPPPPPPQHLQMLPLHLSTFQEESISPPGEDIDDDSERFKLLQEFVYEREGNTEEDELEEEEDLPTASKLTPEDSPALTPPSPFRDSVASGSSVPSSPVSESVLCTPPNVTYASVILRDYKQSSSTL
# Sequence of Metabotropic glutamate receptor 5 (P31424 whole entry): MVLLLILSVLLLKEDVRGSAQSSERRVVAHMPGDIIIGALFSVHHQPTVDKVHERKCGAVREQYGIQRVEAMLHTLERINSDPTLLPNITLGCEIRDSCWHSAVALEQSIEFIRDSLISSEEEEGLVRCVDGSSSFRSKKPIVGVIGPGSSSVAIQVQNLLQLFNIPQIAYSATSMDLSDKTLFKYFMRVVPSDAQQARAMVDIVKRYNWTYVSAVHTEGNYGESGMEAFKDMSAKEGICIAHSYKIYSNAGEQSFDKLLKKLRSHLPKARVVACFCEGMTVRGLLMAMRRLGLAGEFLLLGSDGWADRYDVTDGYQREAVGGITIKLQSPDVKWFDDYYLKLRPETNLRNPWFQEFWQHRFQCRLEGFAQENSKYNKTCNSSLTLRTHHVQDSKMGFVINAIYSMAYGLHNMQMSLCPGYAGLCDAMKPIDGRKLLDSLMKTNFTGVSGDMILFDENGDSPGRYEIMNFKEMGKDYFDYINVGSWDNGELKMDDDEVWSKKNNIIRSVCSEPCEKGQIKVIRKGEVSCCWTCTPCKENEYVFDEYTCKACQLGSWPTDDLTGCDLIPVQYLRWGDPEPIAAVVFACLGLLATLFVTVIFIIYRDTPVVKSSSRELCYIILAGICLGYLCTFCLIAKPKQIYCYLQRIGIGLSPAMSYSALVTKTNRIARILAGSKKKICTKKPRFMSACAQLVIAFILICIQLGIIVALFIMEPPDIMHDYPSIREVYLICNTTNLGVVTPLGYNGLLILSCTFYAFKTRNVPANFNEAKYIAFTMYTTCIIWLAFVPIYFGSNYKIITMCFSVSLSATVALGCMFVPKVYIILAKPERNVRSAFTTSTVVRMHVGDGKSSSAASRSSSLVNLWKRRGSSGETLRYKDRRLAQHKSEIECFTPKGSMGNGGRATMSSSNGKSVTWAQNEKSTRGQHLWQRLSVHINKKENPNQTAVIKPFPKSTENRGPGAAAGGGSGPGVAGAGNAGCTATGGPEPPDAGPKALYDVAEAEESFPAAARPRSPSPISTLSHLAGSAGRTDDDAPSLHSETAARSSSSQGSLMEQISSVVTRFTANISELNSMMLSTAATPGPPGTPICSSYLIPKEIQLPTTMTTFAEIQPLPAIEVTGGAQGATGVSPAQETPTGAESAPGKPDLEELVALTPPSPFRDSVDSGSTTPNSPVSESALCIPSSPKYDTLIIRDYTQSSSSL
logD [1],IC50 [2] [nM],Ki [2] [nM],IC50 [3] [nM],"Activity [4, 24]","Activity [5, 24]","Activity [6, 24]","Activity [7, 24]","Activity [8, 24]",Activity [9],Activity [10],Activity [11],Compound,further results
2.8,> 10000,> 5000,> 10000,Active,Active,Active,Active,inactive,inactive,inactive,inactive,CC(C)Nc1cc(-c2csc(N(C)C(=O)c3ccc(OCCCF)cc3)n2)ncn1,–
1.45,13.9,5.4,> 10000,–,–,–,–,–,–,–,–,CC(C)Nc1cc(-c2csc(N(C)C(=O)c3ccc(F)cc3)n2)ncn1,–
2.57,32.7,12.6,> 10000,–,–,–,–,–,–,–,–,COc1ccc(C(=O)N(C)c2nc(-c3cc(NC(C)C)ncn3)cs2)cc1,"Activity [12]: Active; Activity [13]: Active; Activity [14]: Active; Activity [15]: Active; Activity [16]: 30%; Activity [17]: 30%; Activity [18]: 30%; Activity [19]: 30%; Activity [4, 25]: Active; Activity [5, 25]: Active; Activity [6, 25]: Active; Activity [7, 25]: Active; Activity [8, 25]: inactive; Activity [20]: > 70%; Activity [21]: inactive; Activity [22]: inactive; Activity [23]: inactive"
2.59,395,153,> 10000,Active,Active,Active,Active,inactive,inactive,inactive,inactive,CC(C)Nc1cc(-c2csc(N(C)C(=O)c3ccc(OCCF)cc3)n2)ncn1,–
